These results are taken from ChEMBL document CHEMBL4699643, “γ-Ketobenzyl-Modified Nucleoside Triphosphate Prodrugs as Potential Antivirals” (J Med Chem, 2020).

Data set [1] in a line: Substrate activity at human DNA polymerase gamma assessed as increase in primer extension incubated at 37 degC for 60 mins and at 80 degC for 3 mins in presence of fluorescent-lebelled dATP, dCTP and dGTP by PAGE analysis. Format: ADME. The settings on record: 1.05 h, time 63 min. A digest of the protocol: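 Human DNA polymerase γ (4 U) with Cy3-primer/template duplex 0.20 μM in 60 mM Tris-HCl pH 8, 5 mM MgOAc, 1.0 mM DTT, 0.1 mM spermine, 0.01% BSA. Preincubated 5 min at 37 °C without nucleotides, then run 60 min at 37 °C with nucleotides 250 μM, then 80 °C for 3 min. Denaturing 15% PAGE with fluorescence imaging.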

The nature of data set [2]: Stability of compound in human CEM/0 cell extract assessed as half life by RP18-HPLC analysis. It is filed as ADME, tissue-based, CCRF-CEM. A digest of the protocol:
(§1)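 Extract preparation: CEM CD4⁺ T-cells grown in RPMI-1640 to ~3 × 10⁶ cells/mL, washed in cold PB, resuspended at 10⁸ cells/mL, sonicated, clarified at 10,000 rpm and stored at −80 °C. Compounds from 50 mM DMSO stock (diluted to 6.0 mM in DMSO) incubated in the extract. Reactions stopped with THF, put on ice, centrifuged and filtered.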

In data set [3] the test system is Human immunodeficiency virus 1. Put plainly: Antiviral activity against HIV1 3B infected in human CEM/0 cells assessed as inhibition of virus-induced syncytia cell formation measured after 4 to 5 days by microscopic analysis. The settings on record: Human immunodeficiency virus 1, 3B, CCRF-CEM. Format: functional, organism-based. A digest of the protocol:
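Syncytium-inhibition assay in wild-type CEM/0 or TK-deficient CEM/TK⁻ cells, ~3 × 10⁵ cells/mL, infected with 100 CCID₅₀/mL HIV-1(III_B) or HIV-2(ROD), with serial compound dilutions. Incubated 4−5 days at 37 °C in humidified CO₂ atmosphere. Giant cells scored microscopically; EC₅₀ is the concentration halving HIV-induced giant cell formation. Values are the mean ± SD of n = 2−3 independent experiments.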

The nature of data set [4]: Chemical stability of compound in PBS at pH 7.3 by RP18-HPLC analysis. The following applies: buffer. It is filed as physicochemical. In outline:
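From 50 mM DMSO stocks, diluted to 1.9 mM hydrolysis solutions in water/DMSO. Reaction started by adding phosphate buffer (50 mM, pH 7.3; 25 mM also stated). Incubated at 37 °C with time-course sampling. Starting material and products (γ-kb-NTP, d4TDP, thymine) followed by analytical rp18 HPLC, from which t½ was calculated.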

Data set [5] in a line: Prodrug conversion in PBS buffer at pH 7.3 assessed as pig liver esterase-mediated cleavage of ketobenzyl-residue measured over 800 hrs by HPLC analysis. It is filed as ADME, Sus scrofa. The following applies: pH 7.3, 800 h.
Data set [6] is described as follows: Stability in human CEM/0 cell extract assessed as parent compound remaining up to 98 hrs by HPLC analysis. It is filed as ADME, tissue-based, CCRF-CEM. The following applies: read-out: Stabilty. In outline: as §1
A short description of data set [7]: Substrate activity at HIV reverse transcriptase assessed as increase in primer extension incubated at 37 degC for 15 mins in presence of radiolabeled dATP, dCTP, and dGTP by PAGE analysis. It is filed as ADME. The settings on record: human immunodeficiency virus, 0.25 h. In outline:
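Template 30-mer annealed to a ³²P-labelled 25-mer primer (95 °C, then cooled to −20 °C over 3 h; 20 mM Tris-HCl pH 7.6, 50 mM NaCl). Reaction: 50 mM Tris-HCl pH 8.6, 10 mM MgCl₂, 40 mM KCl, nucleotides 66 μM, HIV-RT 0.2 U, duplex 0.32 μM. Run 15 min at 37 °C, stopped at 80 °C for 3 min. Resolved on denaturing 15% PAGE and read by phosphorimaging.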

Data set [8] relates to Human immunodeficiency virus 2. Put plainly: Antiviral activity against HIV2 ROD infected in human CEM/0 cells assessed as inhibition of virus-induced syncytia cell formation measured after 4 to 5 days by microscopic analysis. The following applies: Human immunodeficiency virus 2, ISOLATE ROD, CCRF-CEM.
The test system of data set [9] is Human immunodeficiency virus 2. The data set can be described thus: Antiviral activity against HIV2 ROD infected in human TK-deficient […] cells assessed as inhibition of viral-induced giant cell formation incubated for 4 to 5 days by microscopy. The settings on record: Human immunodeficiency virus 2, ISOLATE ROD.
Data set [10] is described as follows: Cytotoxicity against human CEM/0 CD4+ T cells assessed as reduction in cell viability. It is filed as cell-based, CCRF-CEM. In outline:
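Cytostatic readout: CC₅₀ is the compound concentration inhibiting CEM CD4⁺ T-cell proliferation by 50%. Values are the mean ± SD of n = 2−3 independent experiments.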

Broadly, the half-life is how long it takes for the measured level to halve. The EC50 is the concentration needed to bring the measured effect to its halfway point. A word on the CC50: it is the concentration at which the toxic effect on the cells reaches its halfway point. With `CCCCCCCCCC(=O)c1ccc(COP(=O)(O)OP(=O)(O)OP(=O)(O)OC[C@H]2O[C@@H](n3cc(C)c(=O)[nH]c3=O)C[C@@H]2O)cc1`, the values for the Activity entry in data set [1] and in [7] were “Not Active” and “Active”, respectively. The half-life in data set [2] was above 1800 min. The concentration for a half-maximal effect (EC50) is 6.6 µM in data set [3], 8.8 µM in data set [8] and above 10 µM in data set [9]. Also, the Stabilty result in data set [4] is reported as “Stable”. In data set [5], the Drug metabolism result is “Metabolite_Notdetected”. Also, the remaining at 98 h in data set [6] came out at 98%. The CC50 in [10] worked out at 10 µM.
